inhibition, IC50 and Activity data for six compounds are collected here from ChEMBL document CHEMBL2010803, “Novel NSAID 1-acyl-4-cycloalkyl/arylsemicarbazides and 1-acyl-5-benzyloxy/hydroxy carbamoylcarbazides as potential anticancer agents and antioxidants” (Eur J Med Chem, 2012).

Each structure is given as a SMILES string. Active and inactive are the calls of the source. No cut-off for these calls is given here.

Assay [1] has as its system Respiratory syncytial virus. Briefly: Antiviral activity against RSV infected in human cervix carcinoma cells assessed as inhibition of virus-induced cytopathic effect at 0.32 to 100 uM. In kind it is functional, organism-based. Put shortly:
(§1)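 Confluent cell cultures were infected with 100 CCID50 of virus in the presence of test compound at 100, 40, 8, 1.6 and 0.32 μM. Cytopathic effect was scored once it was complete in untreated infected controls.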
A general note: Cytopathic effects are the visible damage that an infection or toxin causes in cultured cells.

The test system of assay [2] is Coxsackievirus B4. Put plainly: Antiviral activity against Coxsackievirus B4 infected in human cervix carcinoma cells assessed as inhibition of virus-induced cytopathic effect at 0.32 to 100 uM. Format: functional, organism-based. The method in brief:
as §1

In assay [3] the test system is L1210. Briefly: Cytostatic activity against mouse L1210 cells after 2 days by coulter counter analysis. Format: functional, cell-based. As to conditions: L1210, 48 h. Put shortly:
(§2)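 300,000–500,000 cells/ml mixed 1:1 with compound dilutions and incubated at 37 °C for 2 days (L1210) or 3 days (CEM, HeLa). Cell number counted with a Coulter counter; HeLa trypsinized before counting.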

Assay [4] deals with CCRF-CEM. Put plainly: Cytostatic activity against human CEM cells after 3 days by coulter counter analysis. As to conditions: 72 h. In kind it is functional, cell-based. The method in brief: as §2
The test system of assay [5] is HeLa. Put plainly: Cytostatic activity against human HeLa cells after 3 days by coulter counter analysis. Format: functional, cell-based. The conditions noted are these: 72 h. The method in brief:
as §2

In assay [6] the test system is HCT-116. Briefly: Cytostatic activity against human HCT116 cells after 72 hrs by MTT assay. In kind it is functional, cell-based. The conditions noted are these: HCT-116, 72 h. Put shortly:
(§3)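 Monolayers in DMEM with 10% FBS, 2 mM L-glutamine and penicillin/streptomycin, 37 °C, 5% CO2. Seeded at 1–3 × 10^4 cells/ml, then compound added in tenfold dilutions (10⁻⁸–10⁻⁴ M) for 72 h. MTT read at 570 nm; percent growth taken against time-zero and untreated controls. IC50 by linear regression; quadruplicate, at least two experiments.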

For assay [7], the system named is MCF7. Briefly: Cytostatic activity against human MCF7 cells after 72 hrs by MTT assay. In kind it is functional, cell-based. The conditions noted are these: MCF7, 72 h. Put shortly:
as §3
Background: Formazan colour is commonly taken as a measure of viable cells.

Assay [8] relates to NCI-H460. Put plainly: Cytostatic activity against human NCI-H460 cells after 72 hrs by MTT assay. As to conditions: NCI-H460, 72 h. Format: functional, cell-based. The method in brief:
as §3

Assay [9] has as its system Human alphaherpesvirus 1. Put plainly: Antiviral activity against HSV1 KOS infected in human lung fibroblast assessed as inhibition of virus-induced cytopathic effect at 0.32 to 100 uM. Format: functional, organism-based. Put shortly: as §1
In assay [10] the test system is Human alphaherpesvirus 2. Put plainly: Antiviral activity against HSV2 G infected in human lung fibroblast assessed as inhibition of virus-induced cytopathic effect at 0.32 to 100 uM. The conditions noted are these: strain G. In kind it is functional, organism-based. The method in brief:
as §1

Assay [11] relates to Vaccinia virus. Put plainly: Antiviral activity against Vaccinia virus infected in human lung fibroblast assessed as inhibition of virus-induced cytopathic effect at 0.32 to 100 uM. Format: functional, organism-based. The conditions noted are these: Orthopoxvirus vaccinia.
For assay [12], the system named is Vesicular stomatitis virus. Put plainly: Antiviral activity against VSV infected in human lung fibroblast assessed as inhibition of virus-induced cytopathic effect at 0.32 to 100 uM. Format: functional, organism-based.
The test system of assay [13] is Human respirovirus 3. Put plainly: Antiviral activity against Parainfluenza virus 3 infected in african green monkey Vero cells assessed as inhibition of virus-induced cytopathic effect at 0.32 to 100 uM. Format: functional, organism-based. Put shortly: as §1
Assay [14] has as its system Mammalian orthoreovirus 1. Put plainly: Antiviral activity against Reovirus-1 infected in african green monkey Vero cells assessed as inhibition of virus-induced cytopathic effect at 0.32 to 100 uM. Format: functional, organism-based. Put shortly: as §1
Assay [15] concerns Sindbis virus. Briefly: Antiviral activity against Sindbis virus infected in african green monkey Vero cells assessed as inhibition of virus-induced cytopathic effect at 0.32 to 100 uM. In kind it is functional, organism-based. Put shortly: as §1
Assay [16] has as its system Coxsackievirus B4. Briefly: Antiviral activity against Coxsackievirus B4 infected in african green monkey Vero cells assessed as inhibition of virus-induced cytopathic effect at 0.32 to 100 uM. Format: functional, organism-based. The method in brief:
as §1

For assay [17], the system named is Punta Toro virus. Briefly: Antiviral activity against Punta Toro virus infected in african green monkey Vero cells assessed as inhibition of virus-induced cytopathic effect at 0.32 to 100 uM. In kind it is functional, organism-based. Put shortly: as §1
Assay [18] has as its system Vesicular stomatitis virus. Briefly: Antiviral activity against Vesicular stomatitis virus infected in human cervix carcinoma cells assessed as inhibition of virus-induced cytopathic effect at 0.32 to 100 uM. Format: functional, organism-based. Put shortly:
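Confluent human cervix carcinoma (HeLa) cultures received 100 CCID50 of VSV together with the compound at 100, 40, 8, 1.6 or 0.32 μM. Cytopathicity was read at the point of full CPE in infected, untreated control wells.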

The subject of assay [19] is Felid alphaherpesvirus 1. Put plainly: Antiviral activity against Feline herpesvirus infected in feline CRFK cells assessed as inhibition of virus-induced cytopathic effect at 0.32 to 100 uM. In kind it is functional, organism-based. Put shortly: as §1
The test system of assay [20] is Feline coronavirus. Put plainly: Antiviral activity against Feline coronavirus infected in feline CRFK cells assessed as inhibition of virus-induced cytopathic effect at 0.32 to 100 uM. Format: functional, organism-based. Put shortly:
as §1

Assay [21] has as its system Influenza A virus. Briefly: Antiviral activity against Influenza A virus H1N1 infected in MDCK cells assessed as inhibition of virus-induced cytopathic effect at 0.32 to 100 uM. Format: functional, organism-based. The method in brief:
(§4)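 Confluent MDCK monolayers were infected in the presence of the compound at 100, 40, 8, 1.6 and 0.32 μM. Viral cytopathicity was scored once it was complete in untreated infected control cultures.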

Assay [22] has as its system Influenza A virus. Put plainly: Antiviral activity against Influenza A virus H3N2 infected in MDCK cells assessed as inhibition of virus-induced cytopathic effect at 0.32 to 100 uM. In kind it is functional, organism-based. Put shortly:
as §4

Assay [23] has as its system Influenza B virus. Briefly: Antiviral activity against Influenza B virus infected in MDCK cells assessed as inhibition of virus-induced cytopathic effect at 0.32 to 100 uM. In kind it is functional, organism-based. The method in brief:
as §4

Assay [24] concerns Human immunodeficiency virus 1. Put plainly: Antiviral activity against HIV1 3B infected in human CEM cells assessed as inhibition of virus-induced CEM giant cell formation at 0.32 to 100 uM after 4 days. As to conditions: CCRF-CEM. In kind it is functional, organism-based. Put shortly:
(§5)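 CEM cells (~3 × 10^5 cells/cm³) exposed to 100 CCID50/ml of virus and seeded into wells holding compound dilutions. Incubated 4 days at 37 °C, then giant cell formation examined microscopically.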

Assay [25] has as its system Human immunodeficiency virus 2. Put plainly: Antiviral activity against HIV2 ROD infected in human CEM cells assessed as inhibition of virus-induced CEM giant cell formation at 0.32 to 100 uM after 4 days. Format: functional, organism-based. As to conditions: ISOLATE ROD, CCRF-CEM. The method in brief: as §5
In assay [26] the test system is Radical scavenging activity. Briefly: Antioxidant activity assessed as DPPH free radical scavenging activity at 100 uM after 20 mins by spectrophotometric analysis. Format: functional. Put shortly: (§6)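 0.05 mM DPPH in absolute ethanol mixed with an equal volume of compound in DMSO (final 100 μM). Shaken and left 20 or 60 min, then absorbance read at 517 nm and percent activity calculated. Three replicates, averaged.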

The subject of assay [27] is Radical scavenging activity. Put plainly: Antioxidant activity assessed as DPPH free radical scavenging activity at 100 uM after 60 mins by spectrophotometric analysis. Format: functional. The method in brief:
as §6
(In general: Loss of DPPH colour is used to gauge radical scavenging.)

Assay [28] in a line: Antioxidant activity assessed as inhibition of AAPH-induced linoleic acid lipid peroxidation by measuring conjugated diene hydroperoxide level. In kind it is functional. Also on record: concentration or dose not given beside the values. As to conditions: dose or concentration not given here. The method in brief:
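Linoleic acid sodium salt (10 μL of 16 mM) in 0.05 M phosphate buffer pH 7.4 at 37 °C. Oxidation started under air with 50 μL of 40 mM AAPH. Conjugated diene hydroperoxide formation followed as absorbance rise at 234 nm; control contains the same DMSO level. At least triplicate.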

Assay [29] concerns Glycine max. Briefly: Inhibition of soybean LOX assessed as conversion of sodium linoleate to 13- hydroperoxylinoleic acid at 100 uM.

One may read the inhibition as the percentage by which the read-out fell short of the control. Usually IC50 stands for the midpoint of a concentration-inhibition curve. `O=C(NNC(=O)n1nnc2ccccc21)NOCc1ccccc1`: the inhibition entry in assay [1], in assay [2], in assay [9], in assay [10], in assay [11] and in assay [12] was “inactive” each time. Further, the inhibition entry in assay [13], in assay [14], in assay [15], in assay [16], in assay [17] and in [18] was “inactive” in each case. The inhibition entry in [19], in [20], in assay [21], in assay [22], in [23] and in assay [24] was “inactive” in each case. The inhibition result in assay [25] and in [29] was “inactive” each time. The IC50 in assay [3] was > 250 µM; in assay [4] it was > 250 µM; in assay [5], > 250 µM; in assay [6], > 100 µM; in assay [7], > 100 µM; in assay [8], > 100 µM. The Activity in assay [26] and in assay [27] was 85% in each case. Besides, in assay [28], the inhibition stood at 31%.

As for `CC(C)Cc1ccc(C(C)C(=O)NNC(=O)NNC(=O)NOCc2ccccc2)cc1` (stereo unspecified), the inhibition entry in assay [1], in assay [2], in assay [9], in assay [10], in assay [11] and in [12] was “inactive” each time. The inhibition entry in assay [13], in assay [14], in [15], in assay [16], in assay [17] and in [18] was “inactive” each time. Also, the inhibition result in assay [19], in [20], in assay [21], in assay [22], in assay [23] and in [24] was “inactive” throughout. Besides, the inhibition result in [25] and in [29] was “inactive” in each case. Besides, the 50% inhibitory concentration (IC50) in assay [4] is 106 µM; in [5], 98 µM; in assay [6] it was 56 µM; in assay [7], 19 µM; in assay [8], 71 µM. In addition, the Activity in assay [26] amounted to 11%; in assay [27], 18%. The inhibition in assay [28] came to 13%.

Turning to `CC(Cc1ccc(O)c(O)c1)C(C)Cc1ccc(O)c(O)c1` (stereo unspecified), the Activity in [26] worked out at 80%; in assay [27] it was 91%.

For the compound `CC(C(=O)NNC(=O)NNC(=O)NOCc1ccccc1)c1cccc(Oc2ccccc2)c1` (stereo unspecified), the inhibition entry in assay [1], in [2], in assay [9], in assay [10], in assay [11] and in assay [12] was “inactive” in each case. Moreover, the inhibition result in assay [13], in assay [14], in assay [15], in assay [16], in assay [17] and in assay [18] was “inactive” throughout. Further, the inhibition entry in assay [19], in [20], in [21], in assay [22], in [23] and in [24] was “inactive” throughout. Further, the inhibition entry in [25] and in assay [29] was “inactive” each time. Further, the half-maximal inhibitory concentration (IC50) was 103 µM in [3]; 90 µM in assay [4]; 84 µM in assay [6]; 26 µM in assay [7]; > 100 µM in assay [8]. Besides, the Activity in [26] is 8%; in [27], 15%. Further, in assay [28], the inhibition turned out to be 26%.

Take `CC(C(=O)NNC(=O)NC1CCCCC1)c1cccc(Cc2ccccc2)c1` (stereo unspecified): the inhibition result in assay [1], in assay [2], in [9], in [10], in [11] and in [12] was “inactive” throughout. Moreover, the inhibition result in assay [13], in assay [14], in assay [15], in assay [16], in [17] and in [18] was “inactive” throughout. The inhibition result in assay [19], in assay [20], in assay [21], in assay [22], in assay [23] and in [24] was “inactive” each time. Also, the inhibition entry in assay [25] is “inactive”. Further, the half-maximal inhibitory concentration (IC50) came to 25 µM in assay [4]; 45 µM in assay [5]; 22 µM in assay [6]; 16 µM in assay [7]; 23 µM in assay [8]. The Activity in assay [26] was found to be 3%; in assay [27], 10%. Besides, the inhibition in assay [28] came out at 31%; in [29], 10%.

Take `Cc1c(C)c2c(c(C)c1O)CCC(C)(C(=O)O)O2` (stereo unspecified): in [28], the inhibition was determined as 63%.
